The source made the active and inactive calls. No cut-off for these calls is given here.
Key:
[1] = test system: HCT-116; assay: Cytotoxicity against human HCT116 cells assessed as cell viability under normoxic condition after 24 hrs by MTT assay; format: functional, cell-based; conditions: HCT-116, 24 h
Outline: (§1)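 HCT116 cells seeded at 6.0 × 10^3 cells/well in McCoy's 5A with 10% FBS and antibiotics, grown 24 h, then exposed to compound for 24 h under normoxia (20% O2) or hypoxia (1% O2, 94% N2, 5% CO2, 37 °C). MTT 0.5 mg/mL added for 4 h at 37 °C, cells lysed in DMSO, absorbance read at 570 nm. Final DMSO 1.0% (v/v).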

[2] = test system: HCT-116; assay: Cytotoxicity against human HCT116 cells assessed as cell viability under normoxic condition at 100 uM after 24 hrs by MTT assay; format: functional; outline: as §1
[3] = test system: HEK293; assay: Modulation of HIF1 expressed in HEK293 cells assessed as luciferase activity under hypoxic condition at 50 uM after 24 hrs by luminometer analysis relative to hypoxic control; format: cell-based
Outline: (§2)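 HEK293 stable clone carrying a luciferase reporter driven by a 68-bp ENO1 hypoxia response element upstream of the SV40 promoter, seeded at 8 × 10^4 cells/well. After 24 h, compound added; 1 h later cells moved to 1% O2 hypoxia for 24 h. Luciferase read by luminometer, expressed as ratio to hypoxic control. Final DMSO 0.5%; triplicate wells.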

[4] = test system: HEK293; assay: Modulation of HIF1 expressed in HEK293 cells assessed as luciferase activity under hypoxic condition at 30 uM after 24 hrs by luminometer analysis relative to hypoxic control; format: cell-based; outline: as §2
[5] = test system: HCT-116; assay: Cytotoxicity against human HCT116 cells assessed as cell viability under normoxic condition at 200 uM after 24 hrs by MTT assay; format: functional; outline: as §1
[6] = Antiangiogenic activity in 3-day-old embryonated chicken eggs at 300 ng/CAM measured on 7th embryonic day by CAM assay; format: functional, Gallus gallus, Egg
[7] = Solubility of the compound in dimethylsulfoxide; format: physicochemical
[8] = Modulation of HIF1 expressed in HEK293 cells assessed as luciferase activity under hypoxic condition after 24 hrs by luminometer analysis; format: cell-based; conditions: HEK293, 24 h
[9] = target: T1, Hypoxia inducible factors; HIF-1-alpha, HIF-2-alpha (Homo sapiens) (UniProt Q16665+Q99814); assay: Inhibition of HIF1-dependent VEGFA mRNA expression in human HCT116 cells under hypoxic condition at 50 uM after 24 hrs by RT-PCR analysis; format: cell-based; conditions: HCT-116
Outline: (§3)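 HCT116 cells seeded at 1 × 10^6 per dish in McCoy's 5A/10% FBS, grown 24 h, then treated 24 h under hypoxia (1% O2) or normoxia. Total RNA extracted directly after treatment. Real-time RT-PCR run as 95 °C 30 s, then 40 cycles of 95 °C 5 s and 60 °C 30 s. Normalized to 18S rRNA, relative expression by 2^-ΔΔCT; mean ± SD.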

[10] = target: T1, Hypoxia inducible factors; HIF-1-alpha, HIF-2-alpha (Homo sapiens); assay: Inhibition of HIF1-dependent HK2 mRNA expression in human HCT116 cells under hypoxic condition at 50 uM after 24 hrs by RT-PCR analysis; format: cell-based; conditions: HCT-116; outline: as §3
[11] = test system: HCT-116; assay: Inhibition of HIF1alpha expression in human HCT116 cells under hypoxic condition after 4 hrs by immunoblotting; format: functional, cell-based
Outline: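 HCT116 cells at 4 × 10^6 per dish, grown 24 h, then exposed 4 h under hypoxia (1% O2) or normoxia (20% O2). Lysed on ice in Tris/SDS/deoxycholate buffer with protease and phosphatase inhibitors; 120 µg protein per lane on 7% SDS-PAGE. Probed with mouse anti-human HIF-1α (1:500) and β-actin control; HRP secondary, chemiluminescence quantitation.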

[12] = test system: HCT-116; assay: Cytotoxicity against human HCT116 cells assessed as cell viability under hypoxic condition at 200 uM after 24 hrs by MTT assay; format: functional; outline: as §1
[13] = test system: HCT-116; assay: Cytotoxicity against human HCT116 cells assessed as cell viability under normoxic condition at 200 uM after 7 days by clonogenic assay; format: functional
Outline: (§4)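 HCT116 cells plated at 3.0 × 10^2 cells per dish and treated 24 h under normoxia (20% O2) or hypoxia (1% O2). On day 7 colonies were washed with PBS, fixed in methanol 30 min at room temperature, stained with Giemsa over 3 h, then counted.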

[14] = target: T1, Hypoxia inducible factors; HIF-1-alpha, HIF-2-alpha (Homo sapiens); assay: Inhibition of HIF1-dependent GLUT1 mRNA expression in human HCT116 cells under hypoxic condition at 50 uM after 24 hrs by RT-PCR analysis; format: cell-based; conditions: HCT-116; outline: as §3
[15] = test system: HCT-116; assay: Cytotoxicity against human HCT116 cells assessed as cell viability under hypoxic condition at 200 uM after 7 days by clonogenic assay; format: functional; outline: as §4
[16] = test system: HCT-116; assay: Cytotoxicity against human HCT116 cells assessed as cell viability under normoxic condition at 50 uM after 7 days by clonogenic assay; format: functional
[17] = test system: HCT-116; assay: Cytotoxicity against human HCT116 cells assessed as cell viability under normoxic condition at 50 uM after 24 hrs by MTT assay; format: functional
[18] = test system: HCT-116; assay: Cytotoxicity against human HCT116 cells assessed as cell viability under hypoxic condition at 50 uM after 24 hrs by MTT assay; format: functional; outline: as §1
[19] = test system: HCT-116; assay: Cytotoxicity against human HCT116 cells assessed as cell viability under hypoxic condition at 50 uM after 7 days by clonogenic assay; format: functional

COC(=O)/C=C/c1ccc(O)c(CC=C(C)C)c1 [PLICATIN B]
IC50 [1]: 10.6 µM

CC(C)(C)c1cc(/C=C/C(=O)O)cc(C(C)(C)C)c1O
Activity [2]: 108.4%
Ratio [3]: 0.77

COC(=O)/C=C/c1ccc(OC)c(CC=C(C)C)c1 [PALICATIN B METHYL ETHER]
IC50 [1]: 37.6 µM
Ratio [4]: 1.17

CC(C)=CCc1cc(/C=C/C(=O)O)cc(CC=C(C)C)c1O [ARTEPILLIN]
Activity [5]: 53.3%
inhibition (INH) [6]: 80.9%
Ratio [3]: 1.09

C=C(C)[C@@H]1CC[C@]2(C)CC[C@]3(C)[C@H](CC[C@@H]4[C@@]5(C)CC[C@H](OC(=O)C[C@H](O)CCCCCCCCCCCCC)C(C)(C)[C@@H]5CC[C@]43C)[C@@H]12
solubility [7]: Insoluble

C=CCc1cc(/C=C/C(=O)O)ccc1O
Activity [2]: 98.4%
Ratio [3]: 0.9

O=C(O)/C=C/c1ccc(O)cc1 [COUMARIC ACID]
Activity [2]: 99.3%
Ratio [3]: 0.93

COc1ccc(/C=C/C(=O)O)cc1CC=C(C)C
Activity [2]: 95.7%
Ratio [3]: 0.82

O=C(O)/C=C/c1ccc(OC(=O)CCc2ccccc2)cc1
Ratio [3]: 1.08

CC(C)=CCc1cc(/C=C/C(=O)O)ccc1O [DRUPANIN]
IC50 [8]: 25.6 µM
inhibition [9]: Active
inhibition [10]: Active
inhibition [11]: Dose-dependent effect
Activity [12]: 146%
Activity [13]: 105.8%
Activity [5]: 127.1%
inhibition [14]: Active
inhibition (INH) [6]: 84.3%
Ratio [3]: 0.36
Activity [15]: 101.2%

COc1ccc(-c2oc3cc(O)c(OC)c(O)c3c(=O)c2O)cc1 [BETULETOL]
Activity [16]: 96.8%
Activity [17]: 69%
inhibition (INH) [6]: 46.7%
Activity [18]: 86.8%
Activity [19]: 90.3%

CC(C)=CCc1cc(/C=C/C(=O)O)ccc1OC(=O)CCc1ccccc1 [BACCHARIN]
IC50 [8]: 77.4 µM
inhibition [9]: Active
inhibition [10]: Active
inhibition [11]: Dose-dependent effect
Activity [12]: 69.4%
Activity [13]: 74.8%
Activity [5]: 58.2%
inhibition [14]: Active
inhibition (INH) [6]: 83.2%
Ratio [3]: 0.52
Activity [15]: 74%

COc1ccc(-c2oc3cc(O)cc(O)c3c(=O)c2O)cc1 [KAEMPFERIDE]
Activity [16]: 79.9%
Activity [17]: 102.5%
inhibition (INH) [6]: 39.5%
Activity [18]: 173.3%
Activity [19]: 87.6%

— ChEMBL document CHEMBL1817552, “Isolation, identification, and biological evaluation of HIF-1-modulating compounds from Brazilian green propolis” (Bioorg Med Chem, 2011)
